Results as given in ChEMBL document CHEMBL1208685, “Synthesis, antiproliferative activity and inhibition of tubulin polymerization by anthracenone-based oxime derivatives” (Eur J Med Chem, 2010).

Assays:
[1] = tested on: K562; assay: Cell growth inhibition of human K562 cells after 48 hrs; type: functional, cell-based; details: K562, 48 h
In short: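 K562 human chronic myelogenous leukemia cells cultured in Quantum 263 medium with streptomycin and penicillin G at 37 °C, 5% CO2. Seeded at 2 × 10⁵ cells/mL, exposed 48 h to compounds in DMSO/methanol 1:1 (vehicle 0.5%). Cells counted in Neubauer chamber and expressed as % of untreated control. Triplicate wells, three experiments. IC50 by nonlinear regression.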

[2] = target: Tubulin (Sus scrofa); assay: Inhibition of tubulin polymerization using porcine brain microtubule protein

Structure (SMILES)	IC50 [1] [µM]	IC50 [2] [µM]
COc1ccc(CON=C2c3cccc(OC)c3C(=O)c3c(OC)cccc32)cc1	3.4	> 10
COc1ccc(C(=O)ON=C2c3ccccc3C(=O)c3ccccc32)cc1O	2	–
O=C1c2cccc(Cl)c2/C(=N\O)c2cccc(Cl)c21	1.6	–
COc1ccc(S(=O)(=O)ON=C2c3ccccc3C(=O)c3ccccc32)cc1	3	> 10
COc1cc(C(=O)O/N=C2\c3cccc(Cl)c3C(=O)c3cccc(Cl)c32)cc(OC)c1OC	> 14	–
COc1cc(C(=O)ON=C2c3ccccc3C(=O)c3ccccc32)ccc1O	3	–
COc1cc(CO/N=C2\c3cccc(Cl)c3C(=O)c3cccc(Cl)c32)cc(OC)c1OC	> 14	–
COc1cc(CON=C2c3ccccc3C(=O)c3ccccc32)cc(OC)c1OC	> 12	–
O=C1c2cccc(Cl)c2/C(=N/O)c2cccc(Cl)c21	1.6	–
COc1ccc(C(=O)ON=C2c3ccccc3C(=O)c3ccccc32)cc1	3	> 10
O=C1c2ccccc2C(=NOCc2ccccc2)c2ccccc21	7	–
COc1ccc(C(=O)ON=C2c3cccc(Cl)c3C(=O)c3c(Cl)cccc32)cc1	> 12	–
O=C1c2ccccc2C(=NO)c2ccccc21	3	–
COc1ccc(CON=C2c3ccccc3C(=O)c3ccccc32)cc1	0.37	1.05

More lines, now with the values ahead:

IC50 [1] [µM]	IC50 [2] [µM]	Structure (SMILES)
> 12	–	COc1ccc(CON=C2c3cccc(Cl)c3C(=O)c3c(Cl)cccc32)cc1
0.9	–	COc1cccc2c1C(=O)c1c(OC)cccc1C2=NO
12	> 10	COc1ccc(C(=O)O/N=C2\c3cccc(Cl)c3C(=O)c3cccc(Cl)c32)cc1
> 12	> 10	COc1ccc(CO/N=C2\c3cccc(Cl)c3C(=O)c3cccc(Cl)c32)cc1
> 11	–	O=C1c2ccccc2C(=NOCc2ccc([N+](=O)[O-])cc2)c2ccccc21
> 12	–	COc1ccc(S(=O)(=O)O/N=C2\c3cccc(Cl)c3C(=O)c3cccc(Cl)c32)cc1
10	–	O=C1c2ccccc2C(=NOCc2ccc(Cl)cc2)c2ccccc21
0.11	1.43	COc1ccc(CON=C2c3ccccc3C(=O)c3ccccc32)cc1O
> 12	–	COc1cc(C(=O)ON=C2c3ccccc3C(=O)c3ccccc32)cc(OC)c1OC
2.4	> 10	COc1ccc(CON=C2c3cccc(OC)c3C(=O)c3c(OC)cccc32)cc1O
> 9	–	O=C1c2c(Cl)cccc2C(=NO)c2cccc(Cl)c21
